Values after ≈ are worked out from the molar mass of the structure shown. Active and inactive are the calls of the source. The calls are words filed in the database; no cut-off is given here.
Legend:
[1] = test system: Mycobacterium tuberculosis; assay: Antimycobacterial activity against Mycobacterium tuberculosis infected in aminobenzotriazole-pretreated BALB/c mouse chronic tuberculosis model assessed as reduction in log10CFU at 240 mg/kg, po bid for 20 days; type: functional, organism-based; design: dose 240 mg/kg
How it was run: (§1)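 Aerosol-infected BALB/c mice in BSL3, three per group. Treatment began 3 days (acute) or 4 weeks (chronic) after infection. ABT 100 mg/kg po in water was given 2 h before oral gavage of compound in 5% dextrose (pH 4−5 with acetic acid), 10 mL/kg, twice daily at 8 h intervals. Courses were 20 days (7 days/week) or 8 weeks (6 days/week). Lung homogenates were plated on 7H11 for cfu.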

[2] = test system: Mycobacterium tuberculosis; assay: Antimycobacterial activity against Mycobacterium tuberculosis infected in aminobenzotriazole-pretreated BALB/c mouse acute tuberculosis model assessed as reduction in bacterial burden at 80 to 160 mg/kg, po bid for 20 days; type: functional, organism-based; how it was run: as §1
[3] = Octanol-sodium phosphate buffer partition coefficient, log D of the compound at 10 mM at pH 7.4 by shake-flask method; type: physicochemical
[4] = Fraction unbound in aminobenzotriazole-pretreated BALB/c mouse plasma infected with Mycobacterium tuberculosis by LC-MS/MS analysis; type: ADME, cell-free
[5] = test system: Mycobacterium tuberculosis; assay: Bactericidal activity against Mycobacterium tuberculosis infected in human THP1 cells at 1 ug/ml for 7 days; type: functional, THP-1
How it was run: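 Adherent THP-1 macrophages infected with Mtb were exposed to compound at 1 μg/mL for 7 days at 37 °C. Kill was expressed as log reduction versus the untreated control.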

[6] = target: DNA gyrase subunit A/DNA gyrase subunit B (Mycobacterium tuberculosis (strain ATCC 25618 / H37Rv), UniProt P9WG45+P9WG47); assay: Inhibition of Mycobacterium tuberculosis H37Rv DNA gyrase holoenzyme-mediated supercoiling of pBR322 DNA after 90 mins by agarose gel electrophoresis
[7] = Apparent permeability from apical to basolateral side in human Caco2 cells; type: ADME, cell-based; conditions: Caco-2
Mus musculus [8] = assay: fT>MIC in BALB/c mouse infected with Mycobacterium tuberculosis at 160 mg/kg, po
How it was run: (§2)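 PK was measured in infected, ABT-pretreated mice during efficacy dosing (oral, 5% dextrose pH 4−5) on day 18 or 19. Saphenous blood was taken at 5, 15 and 30 min and 1, 2, 4 and 6 h. Plasma was precipitated with acetonitrile and analysed by LC−MS/MS. AUC came from noncompartmental analysis; free AUC/MIC and %free T>MIC used the unbound fraction and MIC.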

[9] = Apparent permeability from basolateral to apical side in human Caco2 cells; type: ADME, cell-based; conditions: Caco-2
[10] = test system: Mycobacterium tuberculosis; assay: Antimycobacterial activity against wild-type Mycobacterium tuberculosis H37Rv ATCC 27294 after 16 to 18 days by BACTEC 7H12B microdilution method; type: functional
[11] = test system: Mycobacterium tuberculosis; assay: Antimycobacterial activity against Mycobacterium tuberculosis infected in aminobenzotriazole-pretreated BALB/c mouse chronic tuberculosis model assessed as reduction in log10CFU at 40 to 80 mg/kg, po bid for 20 days; type: functional; conditions: dose mg/kg 40-80; how it was run: as §1
[12] = Clearance in rat at 40 mg/kg, po and 5 mg/kg, iv by LC-MS/MS analysis; type: ADME, organism-based; conditions: in vivo
How it was run: (§3)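 Rats were dosed with the 5% dextrose (pH 4−5) formulation, 5 mg/kg iv and 40 mg/kg po. Plasma was precipitated with acetonitrile and analysed by LC−MS/MS with a carbamazepine internal standard. Parameters were derived by noncompartmental analysis.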

[13] = target: T1, DNA gyrase subunit A/DNA gyrase subunit B (Mycobacterium tuberculosis (strain ATCC 25618 / H37Rv)) (UniProt P9WG45+P9WG47); assay: Inhibition of Mycobacterium tuberculosis H37Rv DNA gyrase holoenzyme using pBR322 DNA as substrate assessed as intact DNA level at 0.02 to 11 uM after 60 mins by cleavable complex assay relative to control; design: scale not given: the % may be the effect or the level left
How it was run: (§4)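 Reactions were started with DNA and run 60 min at 37 °C, then stopped with proteinase K/SDS for 1 h at 37 °C. Products were resolved on 0.8% agarose with ethidium for 16 h at 1 V/cm, and nicked, linear and supercoiled forms were quantified.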

[14] = Oral bioavailability in rat at 40 mg/kg by LC-MS/MS analysis; type: ADME, organism-based; conditions: in vivo; how it was run: as §3
[15] = target: T1, DNA gyrase subunit A/DNA gyrase subunit B (Mycobacterium tuberculosis (strain ATCC 25618 / H37Rv)); assay: Inhibition of Mycobacterium tuberculosis H37Rv DNA gyrase holoenzyme using pBR322 DNA as substrate assessed as increase in single-strand cleaved plasmid DNA level after 60 mins by cleavable complex assay relative to control; how it was run: as §4
Mus musculus [16] = assay: fT>MIC in BALB/c mouse infected with Mycobacterium tuberculosis at 20 mg/kg, po; how it was run: as §2
[17] = target: T1, DNA gyrase subunit A/DNA gyrase subunit B (Mycobacterium tuberculosis (strain ATCC 25618 / H37Rv)); assay: Inhibition of Mycobacterium tuberculosis H37Rv DNA gyrase holoenzyme using pBR322 DNA as substrate assessed as single stranded nicked DNA level at 0.02 to 11 uM after 60 mins by cleavable complex assay relative to control; design: scale not given: the % may be the effect or the level left; how it was run: as §4
[18] = target: Voltage-gated inwardly rectifying potassium channel KCNH2 (Homo sapiens, UniProt Q12809); assay: Inhibition of human ERG by patch clamp electrophysiological analysis
[19] = test system: Mycobacterium tuberculosis; assay: Antimycobacterial activity against Mycobacterium tuberculosis infected in aminobenzotriazole-pretreated BALB/c mouse chronic tuberculosis model assessed as reduction in log10CFU at 40 to 80 mg/kg, po bid for 8 weeks; type: functional, organism-based; how it was run: as §1
[20] = Ratio of fAUC in aminobenzotriazole-pretreated Mycobacterium tuberculosis infected BALB/c mouse at 20 mg/kg, po to MIC for wild-type Mycobacterium tuberculosis H37Rv ATCC 27294; how it was run: as §2
[21] = test system: Mycobacterium tuberculosis; assay: Antimycobacterial activity against Mycobacterium tuberculosis infected in aminobenzotriazole-pretreated BALB/c mouse acute tuberculosis model assessed as reduction in log10CFU at 160 mg/kg, po bid for 20 days; type: functional; how it was run: as §1
[22] = test system: Mycobacterium tuberculosis; assay: Bactericidal activity against Mycobacterium tuberculosis H37Rv at 0.01 to 2 ug/ml by time kill assay; type: functional, organism-based; conditions: TDE = time-dependent effect
How it was run: (§5)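 Time-kill in 7H9 broth with 0.2% glycerol, 0.05% Tween 80 and 10% ADC. Serial 2-fold dilutions were added to ~3 × 10^7 cfu/mL H37Rv at 37 °C. Aliquots were plated on 7H11 at days 0, 3, 7 and 10, and plates were incubated up to 28 days at 37 °C, 5% CO2, humidified. Results are given as log10 cfu per concentration.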

[23] = test system: Mycobacterium tuberculosis; assay: Bactericidal activity against Mycobacterium tuberculosis H37Rv assessed as reduction in log10CFU at 0.01 to 2 ug/ml after 10 days by time kill assay; type: functional; how it was run: as §5
[24] = Ratio of fAUC in aminobenzotriazole-pretreated Mycobacterium tuberculosis infected BALB/c mouse at 80 mg/kg, po to MIC for wild-type Mycobacterium tuberculosis H37Rv ATCC 27294; how it was run: as §2
[25] = test system: Mycobacterium tuberculosis; assay: Bactericidal activity against Mycobacterium tuberculosis H37Rv after 10 days by time kill assay; type: functional, organism-based; how it was run: as §5
Mus musculus [26] = assay: fT>MIC in BALB/c mouse infected with Mycobacterium tuberculosis at 80 mg/kg, po; how it was run: as §2

Chain of DNA gyrase subunit A/DNA gyrase subunit B (P9WG45 whole entry): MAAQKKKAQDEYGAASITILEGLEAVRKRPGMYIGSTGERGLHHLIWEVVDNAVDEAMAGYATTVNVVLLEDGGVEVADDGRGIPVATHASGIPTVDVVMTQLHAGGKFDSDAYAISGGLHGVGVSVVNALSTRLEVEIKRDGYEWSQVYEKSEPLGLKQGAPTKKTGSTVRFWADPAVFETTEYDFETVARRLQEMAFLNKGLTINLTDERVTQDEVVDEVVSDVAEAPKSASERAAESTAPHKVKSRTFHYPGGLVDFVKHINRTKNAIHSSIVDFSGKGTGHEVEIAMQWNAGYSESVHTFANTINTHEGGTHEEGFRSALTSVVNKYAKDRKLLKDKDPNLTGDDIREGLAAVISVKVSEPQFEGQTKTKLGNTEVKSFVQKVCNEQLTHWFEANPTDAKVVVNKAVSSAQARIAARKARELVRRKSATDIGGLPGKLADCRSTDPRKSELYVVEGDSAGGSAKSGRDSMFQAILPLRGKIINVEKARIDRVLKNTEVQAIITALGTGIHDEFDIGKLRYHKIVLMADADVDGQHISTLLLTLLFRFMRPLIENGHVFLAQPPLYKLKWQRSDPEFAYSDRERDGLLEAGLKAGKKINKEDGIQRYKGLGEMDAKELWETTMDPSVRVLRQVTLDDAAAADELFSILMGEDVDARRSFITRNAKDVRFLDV
Chain of DNA gyrase subunit A/DNA gyrase subunit B (P9WG47 whole entry): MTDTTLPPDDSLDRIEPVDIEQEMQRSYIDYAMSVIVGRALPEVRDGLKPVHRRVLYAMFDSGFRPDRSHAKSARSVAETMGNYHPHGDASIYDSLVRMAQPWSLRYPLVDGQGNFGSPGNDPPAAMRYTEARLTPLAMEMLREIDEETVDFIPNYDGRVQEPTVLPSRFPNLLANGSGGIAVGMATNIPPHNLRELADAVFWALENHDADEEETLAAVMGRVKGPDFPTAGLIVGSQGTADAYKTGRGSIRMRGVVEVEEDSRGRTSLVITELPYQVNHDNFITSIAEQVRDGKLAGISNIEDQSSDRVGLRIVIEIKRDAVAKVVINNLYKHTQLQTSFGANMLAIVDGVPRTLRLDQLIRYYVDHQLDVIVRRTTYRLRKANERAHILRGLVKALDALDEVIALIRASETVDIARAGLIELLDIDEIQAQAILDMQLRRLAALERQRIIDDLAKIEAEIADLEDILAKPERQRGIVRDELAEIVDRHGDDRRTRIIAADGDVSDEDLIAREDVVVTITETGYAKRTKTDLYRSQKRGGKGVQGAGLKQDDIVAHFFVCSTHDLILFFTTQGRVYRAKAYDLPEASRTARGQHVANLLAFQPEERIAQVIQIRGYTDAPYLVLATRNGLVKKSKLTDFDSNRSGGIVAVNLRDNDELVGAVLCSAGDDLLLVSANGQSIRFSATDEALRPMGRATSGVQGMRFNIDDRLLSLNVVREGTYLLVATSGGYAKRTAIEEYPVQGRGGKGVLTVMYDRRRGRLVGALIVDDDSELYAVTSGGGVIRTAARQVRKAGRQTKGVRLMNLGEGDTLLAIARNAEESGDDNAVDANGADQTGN
Chain of Voltage-gated inwardly rectifying potassium channel KCNH2 (Q12809 whole entry): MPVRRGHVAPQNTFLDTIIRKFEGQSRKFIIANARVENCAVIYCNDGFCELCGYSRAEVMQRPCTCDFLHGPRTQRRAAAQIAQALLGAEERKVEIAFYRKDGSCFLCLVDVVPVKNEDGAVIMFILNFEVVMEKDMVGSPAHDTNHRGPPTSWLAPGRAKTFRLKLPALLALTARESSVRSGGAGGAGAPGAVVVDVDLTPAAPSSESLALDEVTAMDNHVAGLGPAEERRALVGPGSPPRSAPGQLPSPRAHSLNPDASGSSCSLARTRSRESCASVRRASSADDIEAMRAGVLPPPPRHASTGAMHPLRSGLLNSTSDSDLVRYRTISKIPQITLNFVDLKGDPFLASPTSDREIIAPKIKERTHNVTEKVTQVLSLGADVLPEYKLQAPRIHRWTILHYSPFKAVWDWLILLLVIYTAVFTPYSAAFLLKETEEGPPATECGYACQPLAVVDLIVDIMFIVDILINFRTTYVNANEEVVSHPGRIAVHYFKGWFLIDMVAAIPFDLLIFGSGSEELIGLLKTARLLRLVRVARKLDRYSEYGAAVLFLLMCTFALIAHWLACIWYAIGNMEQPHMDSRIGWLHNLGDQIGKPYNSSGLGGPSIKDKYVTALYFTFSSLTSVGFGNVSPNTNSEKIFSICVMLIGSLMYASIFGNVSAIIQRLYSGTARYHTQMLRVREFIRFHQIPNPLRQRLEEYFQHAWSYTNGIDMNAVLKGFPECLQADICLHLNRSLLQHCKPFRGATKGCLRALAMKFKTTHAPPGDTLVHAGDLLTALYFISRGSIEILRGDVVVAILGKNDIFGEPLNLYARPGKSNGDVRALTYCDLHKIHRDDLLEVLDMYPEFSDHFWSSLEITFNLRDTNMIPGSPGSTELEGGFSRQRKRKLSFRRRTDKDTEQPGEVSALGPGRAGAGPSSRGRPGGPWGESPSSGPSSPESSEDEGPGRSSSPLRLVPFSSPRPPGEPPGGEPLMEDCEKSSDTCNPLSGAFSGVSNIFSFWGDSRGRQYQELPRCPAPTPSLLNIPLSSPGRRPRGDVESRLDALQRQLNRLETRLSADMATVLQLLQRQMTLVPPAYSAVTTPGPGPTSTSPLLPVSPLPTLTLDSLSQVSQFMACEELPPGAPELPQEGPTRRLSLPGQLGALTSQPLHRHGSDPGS

SMILES	Activity [2]	logD at 10000 µM [3]	fraction unbound [4]	LCK [5]	IC50 [6] [nM]	Papp A→B [7] [×10⁻⁶ cm/s]	Papp B→A [9] [×10⁻⁶ cm/s]	MIC [10] [µg/mL]	clearance [12] [mL/min/kg]	bioavailability [14] [%]	other results
COc1cnc2ccc(=O)n(CCN3CC[C@H](NCc4ccc5c(n4)NC(=O)CO5)[C@H](F)C3)c2c1	Active	0.82	0.48	1.3	170	3.4	12.7	0.06 (≈ 0.124 µM)	–	–	Activity [1]: Active; fT>MIC (Mus musculus [8]): 83%
COc1cnc2ccc(=O)n(CCN3CCC(NCc4cnc(C)c(C#N)c4)CC3)c2c1	–	1.07	0.23	–	140	10.5	8.3	0.06 (≈ 0.139 µM)	32	> 100	log10cfu [11]: 0.5; Activity [13]: 10%; inhibition [15]: Dose-dependent effect; fT>MIC (Mus musculus [16]): 58%; Activity [17]: 70%; IC50 [18]: 50600 nM; Activity [19]: Active; fAUC/MIC [20]: 54
O=C1COc2ccc(CN[C@@H]3CCN(CCn4c(=O)ccc5ncc(F)cc54)C[C@@H]3F)nc2N1	Active	0.47	0.32	1.3	350	7.6	11.2	0.13 (≈ 0.276 µM)	87	87	log10cfu [21]: 1.2; Activity [22]: tde; log10cfu [23]: >3; fAUC/MIC [24]: 129; Activity [25]: Dose-dependent effect; fT>MIC (Mus musculus [26]): 70%

Source: ChEMBL document CHEMBL3286091, “Novel N-linked aminopiperidine-based gyrase inhibitors with improved hERG and in vivo efficacy against Mycobacterium tuberculosis” (J Med Chem, 2014)
